Experimental data as given in ChEMBL document CHEMBL1124759, “Fluoronaphthyridines and quinolones as antibacterial agents. 2. Synthesis and structure-activity relationships of new 1-tert-butyl 7-substituted derivatives” (J Med Chem, 1990).
Converted amounts (≈) assume the structure as drawn.

Key:
[1] = test system: Enterococcus faecalis; experiment: In vitro minimum inhibitory concentration (MIC) against Enterococcus faecalis A 9808 at 37 degrees C for 18 h.; format: functional
Method in brief: (§1)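 Two-fold serial broth dilution in nutrient broth. Inoculum adjusted to 10^6 cfu/mL. Compounds tested from 0.0005 to 250 µg/mL.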

[2] = test system: Escherichia coli; experiment: In vitro minimum inhibitory concentration (MIC) against Escherichia coli A 15119 at 37 degrees C for 18 h.; format: functional; method in brief: as §1
[3] = test system: Enterococcus faecium; experiment: In vitro minimum inhibitory concentration (MIC) against Enterococcus faecium A 24885 at 37 degrees C for 18 h.; format: functional; method in brief: as §1
[4] = test system: Enterobacter cloacae; experiment: In vitro minimum inhibitory concentration (MIC) against Enterobacter cloacae A 9656 at 37 degree C for 18 h.; format: functional; method in brief: as §1
[5] = test system: Klebsiella pneumoniae; experiment: In vitro minimum inhibitory concentration (MIC) against Klebsiella pneumoniae A 9664 at 37 degrees C for 18 h.; format: functional; method in brief: as §1
[6] = test system: Morganella morganii; experiment: In vitro minimum inhibitory concentration (MIC) against Morganella morganii A 15153 at 37 degrees C for 18 h.; format: functional; method in brief: as §1
[7] = test system: Pseudomonas aeruginosa; experiment: In vitro minimum inhibitory concentration (MIC) against Pseudomonas aeruginosa A 9843 at 37 degrees C for 18 h; format: functional; method in brief: as §1
[8] = test system: Staphylococcus aureus; experiment: In vitro minimum inhibitory concentration (MIC) against Staphylococcus aureus Smith A 9537 at 37 degrees C for 18 hr; format: functional; method in brief: as §1
[9] = test system: Serratia marcescens; experiment: In vitro minimum inhibitory concentration (MIC) against Serratia marcescens A 20019 at 37 degrees C for 18 hr; format: functional; method in brief: as §1
[10] = test system: Escherichia coli; experiment: In vitro minimum inhibitory concentration (MIC) against Escherichia coli A 15119 at 37 degrees Celsius for 18 h.; format: functional; method in brief: as §1
[11] = test system: Enterobacter cloacae; experiment: (§2) In vitro minimum inhibitory concentration (MIC) against Enterobacter cloacae A 9656 at 37 degrees C for 18 h.; format: functional; method in brief: as §1
[12] = test system: Enterobacter cloacae; experiment: In vitro minimum inhibitory concentration (MIC) against Enterobacter cloacae A 9656 at 37 degrees Celsius for 18 h.; format: functional; method in brief: as §1
[13] = test system: Pseudomonas aeruginosa; experiment: In vitro minimum inhibitory concentration (MIC) against Pseudomonas aeruginosa A 9843 at 37 degree C for 18 h; format: functional; method in brief: as §1
[14] = (§3) Tested for aqueous solubility; conditions: aqueous medium
[15] = test system: Escherichia coli; experiment: Efficacy on systematic infections against Escherichia coli A 15119 after oral administration in mice; format: functional; conditions: read-out: PD50
Method in brief: (§4)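 Mice given compound orally after lethal systemic infection. Read-out is the oral dose protecting 50% of mice from death (PD50), reported in mg/kg.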

[16] = test system: Klebsiella pneumoniae; experiment: Efficacy on systematic infections against Klebsiella pneumoniae A 9664 after oral administration in mice; format: functional; conditions: read-out: PD50; method in brief: as §4
[17] = test system: Klebsiella pneumoniae; experiment: In vitro minimum inhibitory concentration (MIC) against Klebsiella pneumoniae A 9664 at 37 degrees C for 18 h; format: functional; method in brief: as §1
[18] = test system: Mus musculus; experiment: Dose to protect 50% of mice from lethal infection after intravenous administration; format: functional
[19] = test system: Mus musculus; experiment: Dose to protect 50% of mice from lethal infection after peroral administration.; format: functional; conditions: po; method in brief: as §4
[20] = test system: Pseudomonas aeruginosa; experiment: Efficacy on systematic infections against Pseudomonas aeruginosa A 9843 after oral administration in mice; format: functional; conditions: read-out: PD50; method in brief: as §4
[21] = test system: Staphylococcus aureus; experiment: Efficacy on systematic infections against Staphylococcus aureus A 9537 after oral administration in mice; format: functional; conditions: read-out: PD50; method in brief: as §4
[22] = test system: Enterobacter cloacae; experiment: as §2; format: functional; remark: listed apart in the source
[23] = species on record: Canis familiaris; conditions: dog, in vivo, po, 25 mg/kg
[24] = test system: Canis familiaris; experiment: in vivo; conditions: dog, po, 25 mg/kg
[25] = test system: Canis familiaris; experiment: in vivo; conditions: dog, po, 25 mg/kg; remark: listed apart in the source
[26] = in vivo; conditions: dog, urine, po, 25 mg/kg
[27] = test system: Klebsiella pneumoniae; experiment: In vitro minimum inhibitory concentration (MIC) against Klebsiella pneumoniae A 9664 at 37 degrees Celsius for 18 h.; format: functional; method in brief: as §1
[28] = test system: Staphylococcus aureus; experiment: Efficacy on systematic infections against Staphylococcus aureus Smith A 9537 after oral administration in mice; format: functional; conditions: read-out: PD50; method in brief: as §4
[29] = as §3; format: physicochemical; conditions: aqueous medium; read-out: S
Method in brief: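 An excess of solid was shaken overnight in water for injection at isoelectric pH. The mixture was filtered, and the filtrate was diluted and quantified by HPLC with UV detection.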

[30] = test system: Klebsiella pneumoniae; experiment: In vitro minimum inhibitory concentration (MIC) […] A 9664 at 37 degrees Celsius for 18 h.; format: functional; method in brief: as §1

| Structure (SMILES) | MIC [1] | MIC [2] | MIC [3] | MIC [5] | MIC [6] | MIC [8] | MIC [9] | MIC [13] | ED50 [15] | ED50 [16] | ED50 [20] | MIC [22] | other results |
| --- | --- | --- | --- | --- | --- | --- | --- | --- | --- | --- | --- | --- | --- |
| CC1CN(c2nc3c(cc2F)c(=O)c(C(=O)O)cn3C(C)(C)C)CCN1 (stereo not drawn) | 0.5 µg/mL (≈ 1.38 µM) | 0.5 µg/mL (≈ 1.38 µM) | 2 µg/mL (≈ 5.52 µM) | 2 µg/mL (≈ 5.52 µM) | 4 µg/mL (≈ 11 µM) | 0.13 µg/mL (≈ 0.359 µM) | 4 µg/mL (≈ 11 µM) |  |  |  |  |  | MIC [4]: 1 µg/mL (≈ 2.76 µM); MIC [7]: 8 µg/mL (≈ 22.1 µM) |
| CC1CN(c2cc3c(cc2F)c(=O)c(C(=O)O)cn3C(C)(C)C)CC(C)N1 (stereo not drawn) | 2 µg/mL (≈ 5.33 µM) |  | 8 µg/mL (≈ 21.3 µM) | 0.5 µg/mL (≈ 1.33 µM) | 1 µg/mL (≈ 2.66 µM) | 0.25 µg/mL (≈ 0.666 µM) | 2 µg/mL (≈ 5.33 µM) |  |  |  |  |  | MIC [10]: 0.13 µg/mL (≈ 0.346 µM); MIC [11]: 0.13 µg/mL (≈ 0.346 µM); MIC [7]: 4 µg/mL (≈ 10.7 µM) |
| CCNC1CCN(c2nc3c(cc2F)c(=O)c(C(=O)O)cn3C(C)(C)C)C1 (stereo not drawn) | 0.13 µg/mL (≈ 0.345 µM) | 0.06 µg/mL (≈ 0.159 µM) | 4 µg/mL (≈ 10.6 µM) | 0.06 µg/mL (≈ 0.159 µM) | 1 µg/mL (≈ 2.66 µM) | 0.06 µg/mL (≈ 0.159 µM) | 1 µg/mL (≈ 2.66 µM) | 4 µg/mL (≈ 10.6 µM) |  |  |  |  | MIC [12]: 0.25 µg/mL (≈ 0.664 µM) |
| CC(C)(C)n1cc(C(=O)O)c(=O)c2cc(F)c(N3C[C@H]4C[C@@H]3CN4)nc21 | 0.13 µg/mL (≈ 0.361 µM) | 0.06 µg/mL (≈ 0.166 µM) | 1 µg/mL (≈ 2.77 µM) |  | 0.25 µg/mL (≈ 0.694 µM) | 0.06 µg/mL (≈ 0.166 µM) | 0.06 µg/mL (≈ 0.166 µM) | 0.25 µg/mL (≈ 0.694 µM) | 1.8 mg/kg | 4.9 mg/kg | 4.7 mg/kg | 0.06 µg/mL (≈ 0.166 µM) | solubility [14]: 80 µg/mL (≈ 222 µM); MIC [17]: 0.06 µg/mL (≈ 0.166 µM); LD50 [18]: 303 mg/kg; LD50 [19]: 5000 mg/kg; ED50 [21]: 1.6 mg/kg; AUC [23]: 55000 ng·h/mL; Cmax [24]: 5600 ng/mL; half-life [25]: 4.5 h; dose excreted [26]: 20% |
| CC(C)(C)n1cc(C(=O)O)c(=O)c2cc(F)c(N3CCNC(CF)C3)nc21.CS(=O)(=O)O (stereo not drawn) | 4 µg/mL | 0.13 µg/mL | 16 µg/mL |  | 1 µg/mL | 0.13 µg/mL | 1 µg/mL | 4 µg/mL |  |  |  | 0.06 µg/mL | MIC [27]: 0.13 µg/mL |
| CCn1cc(C(=O)O)c(=O)c2cc(F)c(N3CCNCC3)cc21 [NORFLOXACIN] | 4 µg/mL (≈ 12.5 µM) | 0.13 µg/mL (≈ 0.407 µM) | 8 µg/mL (≈ 25.1 µM) | 0.03 µg/mL (≈ 0.0939 µM) | 0.015 µg/mL (≈ 0.047 µM) | 0.25 µg/mL (≈ 0.783 µM) | 0.13 µg/mL (≈ 0.407 µM) | 0.5 µg/mL (≈ 1.57 µM) | 13 mg/kg | 8 mg/kg | 12.6 mg/kg | 0.06 µg/mL (≈ 0.188 µM) | ED50 [28]: 1.9 mg/kg |
| O=C(O)c1cn(C2CC2)c2cc(N3CCNCC3)c(F)cc2c1=O [CIPROFLOXACIN] | 0.5 µg/mL (≈ 1.51 µM) |  | 4 µg/mL (≈ 12.1 µM) | 0.03 µg/mL (≈ 0.0905 µM) | 0.015 µg/mL (≈ 0.0453 µM) | 0.13 µg/mL (≈ 0.392 µM) | 0.3 µg/mL (≈ 0.905 µM) | 0.13 µg/mL (≈ 0.392 µM) | 1 mg/kg | 1.5 mg/kg | 2.6 mg/kg |  | ED50 [28]: 3.4 mg/kg |
| CS(=O)(=O)O.C[C@H]1CN(c2nc3c(cc2F)c(=O)c(C(=O)O)cn3C(C)(C)C)C[C@@H]1N | 0.06 µg/mL | 0.015 µg/mL | 0.5 µg/mL |  | 0.13 µg/mL | 0.008 µg/mL | 0.13 µg/mL | 0.25 µg/mL | 2.4 mg/kg | 6.3 mg/kg | 6.3 mg/kg | 0.015 µg/mL | MIC [27]: 0.06 µg/mL; ED50 [21]: 1.6 mg/kg |
| CC(C)(C)n1cc(C(=O)O)c(=O)c2cc(F)c(N3C[C@H]4C[C@@H]3CN4)cc21.CS(=O)(=O)O | 2 µg/mL | 0.5 µg/mL | 4 µg/mL |  | 2 µg/mL | 0.5 µg/mL | 0.25 µg/mL | 0.5 µg/mL |  |  |  | 0.25 µg/mL | solubility [29]: 230 µg/mL; MIC [30]: 0.13 µg/mL |
